Bioassay records (PubChem)
The list is not random: actives were taken first. Their share in the collection is about 1.3%.
Rad51 HR inh: Rad51 (human) homologous recombination inhibition; Q06609; hRad51 DNA strand exchange, fluorescence dequenching; inhibition, % at 10 µM; 200,000 tested, 0.085% active;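 active = inhibition above 40% at the single screening dose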
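Read-out basis: percent inhibition relative to plate controls and blanks / Assay system: human Rad51 nucleoprotein filaments preassembled on unlabelled ssDNA / Timing: filaments 15 min 37 °C, then compound 30 min / Control set: per-plate controls and blanks / Technique: fluorescence dequenching at 485/520 nm / Compound: 10 µM final, single point / Also added: Fluorescein- and BHQ1-tagged 47-mer duplex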
TAG inh: triacylglycerol accumulation inhibition | H9c2 cells, Nile Red lipid (TAG) fluorescence; cells loaded with 200 µM oleic acid | AID 651582 | 230,000 tested, 0.66% active | inhibition, % at 12.5 µM;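 active = pattern-corrected inhibition of lipid staining of at least 50% with the nuclear-stain viability signal not falling by more than 50%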
PERK inhibitor: human PERK inhibition, primary cell-based screen | CHO PERK-DD fusion, SEAP luminescence translation reporter | Q9NZJ5 | inhibition, % at 5.6 µM | 220,000 tested, 0.17% active;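 active = inhibition above the mean inhibition of all tested compounds plus 3 SD, set separately per screening campaign, cut at about 2.9% in these data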;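 note: PERK kinase domain activated by AP20187 dimerizer at 100 nM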
Mdm2 ligase inh: blocks human Mdm2 ubiquitin ligase activity; Q00987; cell-based MDM2 ubiquitination luciferase reporter, 2 h; 0 = plate control, 100 = twice control, blank-subtracted; signal enhancement, % at 5 µM; 210,000 tested, 0.11% active; AID 1230;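 active = signal enhancement of 30% or more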;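 note: luminescence tracks abundance of the self-degrading MDM2-luciferase fusion protein; higher signal means inhibition of MDM2 E3 ligase activity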
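Test system: stable mammalian line carrying autodegrading MDM2–luciferase fusion reporter; quantity: 2000 cells in each well; times: 4 h cell settling then 2 h compound exposure, 37 °C; detection: luminescence with SteadyLite reagent, 15 min at room temperature; evaluation: percent signal gain over controls, blank-subtracted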
PKD1 inh: blocks activity of human protein kinase D1; 200,000 tested, 0.056% active; AID 797; inhibition, % (concentration not given with the values); PKD1 kinase fluorescence polarization assay; in the data active = inhibition above about 50%
Target sequence (Q15139 whole entry, looked up): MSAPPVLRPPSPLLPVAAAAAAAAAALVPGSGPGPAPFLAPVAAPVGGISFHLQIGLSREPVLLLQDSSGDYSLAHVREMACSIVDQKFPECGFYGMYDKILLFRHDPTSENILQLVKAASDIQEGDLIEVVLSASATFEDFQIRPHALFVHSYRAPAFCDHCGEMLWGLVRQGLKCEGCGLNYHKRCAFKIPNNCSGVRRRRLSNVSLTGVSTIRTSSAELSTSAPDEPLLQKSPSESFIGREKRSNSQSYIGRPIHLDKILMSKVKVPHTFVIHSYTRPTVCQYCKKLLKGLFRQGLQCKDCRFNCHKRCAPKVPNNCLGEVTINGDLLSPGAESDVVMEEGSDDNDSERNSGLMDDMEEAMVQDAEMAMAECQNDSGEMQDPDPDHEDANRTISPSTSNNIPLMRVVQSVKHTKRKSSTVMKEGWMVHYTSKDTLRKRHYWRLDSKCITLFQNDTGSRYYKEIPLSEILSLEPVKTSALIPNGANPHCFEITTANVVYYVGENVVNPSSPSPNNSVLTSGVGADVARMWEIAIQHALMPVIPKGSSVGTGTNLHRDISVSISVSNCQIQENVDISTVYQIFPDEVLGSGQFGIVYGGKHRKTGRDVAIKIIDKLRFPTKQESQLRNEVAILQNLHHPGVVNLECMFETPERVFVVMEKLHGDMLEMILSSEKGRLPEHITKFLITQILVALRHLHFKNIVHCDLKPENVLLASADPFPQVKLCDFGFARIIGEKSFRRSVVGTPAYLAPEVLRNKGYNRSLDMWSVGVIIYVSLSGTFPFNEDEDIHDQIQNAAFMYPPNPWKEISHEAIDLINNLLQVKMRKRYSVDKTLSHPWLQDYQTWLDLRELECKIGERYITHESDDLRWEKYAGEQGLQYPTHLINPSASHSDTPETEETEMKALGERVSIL
Hck-Nef inh: human Hck-Nef kinase inhibition | Recombinant Hck-YEEI plus Nef, Z-Lyte FRET kinase assay | 220,000 tested, 0.68% active | inhibition, % at 20 µM | P08631;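 active = Hck-Nef kinase inhibition above about 50%, limit read from the data; inactive = inhibition below that limit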
H9c2 TAG conf: confirmation of triacylglycerol accumulation inhibitors; shares compounds with TAG inh; H9c2 lipid accumulation, Nile Red fluorescence; cells loaded with 200 µM oleic acid; inhibition, % at 12.5 µM; 990 tested, 71% active; AID 651629;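 active = mean inhibition across replicates of 40% or more; inactive = mean inhibition below 40%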
Hits are given with their value.

Screening CC(/C=N/Nc1nc(C)cc(C)n1)=C\c1ccc(C(C)C)cc1 returned PERK inhibitor inactive, Mdm2 ligase inh inactive, PKD1 inh inactive and Hck-Nef inh inactive.
For COC(=O)c1c(NC(=O)COC(=O)[C@@H](NS(=O)(=O)c2cccc(Cl)c2)C(C)C)sc2c1CCC2 the results were PERK inhibitor inactive, Mdm2 ligase inh inactive, PKD1 inh inactive and Hck-Nef inh inactive.
Screening CCOC(=O)Nc1ccc2c(c1)C(=NNC(=S)NC)c1ccccc1-2 returned TAG inh 58 and H9c2 TAG conf 70.
`Cc1cccc(Cc2nnc(CCC(=O)NCc3ccncc3C)o2)c1` gave Rad51 HR inh inactive, TAG inh inactive, PERK inhibitor inactive, Mdm2 ligase inh inactive, PKD1 inh inactive and Hck-Nef inh inactive.
Screening COc1ccccc1NC(=O)c1ccccc1S(=O)(=O)c1ccc([N+](=O)[O-])cc1 returned TAG inh 54 and H9c2 TAG conf inactive.
Screening NC(=O)c1cccc(-c2ccnc3c2CC(C(=O)NCc2ccccc2)O3)c1 (stereo unspecified) returned TAG inh 50 and H9c2 TAG conf 54.
For N#C/C(=C\Nc1ccc2cn[nH]c2c1)c1nc(-c2ccc(Cl)cc2)cs1 the results were Rad51 HR inh inactive, TAG inh 78, PERK inhibitor inactive, Mdm2 ligase inh inactive, PKD1 inh inactive, Hck-Nef inh inactive and H9c2 TAG conf 83.
For CCOC(=O)c1[nH]c(C)c(C(=O)Nc2ccccc2C)c1C the results were Rad51 HR inh inactive, TAG inh 54, PERK inhibitor inactive, Mdm2 ligase inh inactive, PKD1 inh inactive, Hck-Nef inh inactive and H9c2 TAG conf 59.
Screening c1ccc(Nc2nc(N3CCNCC3)nc(N3CCOCC3)n2)cc1 returned Rad51 HR inh inactive, TAG inh 88, PERK inhibitor inactive, Mdm2 ligase inh inactive, PKD1 inh inactive, Hck-Nef inh inactive and H9c2 TAG conf inactive.
Screening CCC1=Nc2cc(C(=O)NCCCOC)ccc2Sc2ccccc21 returned Rad51 HR inh inactive, TAG inh 61, PERK inhibitor inactive, Mdm2 ligase inh inactive, PKD1 inh inactive, Hck-Nef inh inactive and H9c2 TAG conf 45.
Screening CCC(=O)N(Cc1ccc(S(N)(=O)=O)cc1)C1CC(=O)N(c2ccccc2)C1=O (stereo unspecified) returned Rad51 HR inh inactive, TAG inh inactive, PERK inhibitor inactive, Mdm2 ligase inh inactive, PKD1 inh inactive and Hck-Nef inh inactive.
Cc1ccc(NC(=O)c2nc[nH]c2C(=O)NCCCCNC(=O)c2[nH]cnc2C(=O)Nc2ccc(C)cc2)cc1 was read as TAG inh 66 and H9c2 TAG conf 86.
For COc1ccc(NC(=O)C2(C)Cc3c(-c4cccc(C(N)=O)c4)ccnc3O2)cn1 (stereo unspecified) the results were TAG inh 50 and H9c2 TAG conf 55.
Screening COc1ccc(Cl)cc1C(=O)Nc1ccc(NC(=O)C(C)C)cc1 returned Rad51 HR inh inactive, TAG inh inactive, PERK inhibitor inactive, Mdm2 ligase inh inactive, PKD1 inh inactive and Hck-Nef inh inactive.
CCOC(=O)c1ccc(NC(=O)c2nc[nH]c2C(=O)NCCCCNC(=O)c2[nH]cnc2C(=O)Nc2ccc(C(=O)OCC)cc2)cc1 was read as TAG inh 122 and H9c2 TAG conf 86.
`CC(C)c1ccc(NC2CCCN(C(=O)c3cnsn3)C2)cc1` (stereo unspecified) gave TAG inh inactive.
For C[C@@H](C(=O)OCn1nnc2ccccc2c1=O)N1C(=O)C2CCCCC2C1=O (stereo partly specified) the results were Rad51 HR inh inactive, TAG inh inactive, PERK inhibitor inactive, Mdm2 ligase inh inactive, PKD1 inh inactive and Hck-Nef inh inactive.
For Cc1cc(=O)oc2cc(OC(C)C(=O)O)c(Cl)cc12 (stereo unspecified) the results were Rad51 HR inh inactive, PERK inhibitor inactive, PKD1 inh inactive and Hck-Nef inh inactive.
For Cc1nc(-c2cccs2)sc1C(=O)O the results were TAG inh inactive, PERK inhibitor inactive and Hck-Nef inh inactive.
COc1ccc(-c2ccc3[nH]c4c(c3c2)CCN2C[C@@H]([C@H](C)OC(=O)Nc3cc(Cl)cc(Cl)c3)[C@@H](N(C)C(=O)Nc3cc(Cl)cc(Cl)c3)C[C@@H]42)cc1 was read as TAG inh 73.1 and H9c2 TAG conf 84.5.
